Test results published in paper PMC4459094 (FEBS Open Bio, 2015).

What was measured:
hMIP = conditions: continuous activity assay with fluorogenic substrate Abz-GFSPFRQ-EDDnp; cited from earlier work
[1] = biological target: T1, recombinant human mitochondrial intermediate peptidase (hMIP) (Homo sapiens, UniProt Q99797); assay: Hydrolysis of FRET peptides by hMIP in solution; format: biochemical; conditions: analogue without the P8 and P5 versus Abz-FRSGQPLQNKVQLQ-EDDnp
T1 sequence (Q99797 36-713): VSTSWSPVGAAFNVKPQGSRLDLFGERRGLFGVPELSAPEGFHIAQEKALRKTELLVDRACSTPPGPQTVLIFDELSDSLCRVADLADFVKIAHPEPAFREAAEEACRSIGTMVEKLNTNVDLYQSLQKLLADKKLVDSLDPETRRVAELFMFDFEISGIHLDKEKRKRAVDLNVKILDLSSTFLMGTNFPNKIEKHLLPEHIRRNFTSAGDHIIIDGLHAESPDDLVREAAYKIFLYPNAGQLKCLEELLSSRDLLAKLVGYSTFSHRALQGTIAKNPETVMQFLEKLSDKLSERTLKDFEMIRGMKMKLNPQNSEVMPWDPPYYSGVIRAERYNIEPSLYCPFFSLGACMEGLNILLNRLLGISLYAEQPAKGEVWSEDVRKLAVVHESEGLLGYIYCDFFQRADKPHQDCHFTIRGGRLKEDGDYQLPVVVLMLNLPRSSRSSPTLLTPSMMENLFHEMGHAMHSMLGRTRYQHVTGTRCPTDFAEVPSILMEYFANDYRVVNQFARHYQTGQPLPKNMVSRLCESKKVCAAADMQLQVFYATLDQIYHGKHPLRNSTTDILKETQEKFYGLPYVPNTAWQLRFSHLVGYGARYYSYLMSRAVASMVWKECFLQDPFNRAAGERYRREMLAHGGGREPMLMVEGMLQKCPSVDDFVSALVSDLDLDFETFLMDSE
In short: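 Recombinant human MIP with an N-terminal His6 tag replacing the mitochondrial signal sequence, expressed in E. coli BL21(DE3)pLysS and purified by Ni-affinity then anion-exchange chromatography. Abz/EDDnp FRET peptide hydrolysis was followed fluorometrically (ex 320, em 420 nm). Rates were converted to moles per second using standard peptide fluorescence before and after total hydrolysis, with under 10% substrate consumed. kcat, KM and kcat/KM are given as means ± SD.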

Molecule | inhibition of hMIP (hMIP) | fold lower specificity constant than Abz-FRSGQPLQNKVQLQ-EDDnp [1]
C[C@H](CS)C(=O)N1CCC[C@H]1C(=O)O [captopril] | small level of inhibition | –
Abz-QPLQNKVQ-EDDnp [Abz-QPLQ↓NKVQ-EDDnp] | – | 7 fold
O=C(O)CNC(=O)C(CS)Cc1ccccc1 (stereo not drawn) [thiorphan] | small level of inhibition | –
